Rows were chosen to be rich in hits. Some 1.3% of all compounds tested hit in one or more screens of this group.
PLC-gamma1 inh – PLC-gamma1 (human) inhibition, primary screen; P19174; purified PLC-gamma1, fluorogenic substrate, fluorescence; inhibition, % at 12.2 µM; actives 0.84% (n = 370,000); AID 720700; in the data active means inhibition above about 9.5%
Arr AP2 block – inhibitors of human beta-arrestin and AP2 interaction. inhibition, % at 10 µM. AID 504490. FITC-arrestin peptide / GST-AP2 beads, flow cytometry; AP2 beta2 appendage carries R879A mutation. actives 0.31% (n = 340,000);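 active means inhibition above a set limit, near 3 SD of compounds lacking own fluorescence, cut at about 54% in these data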
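system = GST-tagged AP2 beta2-adaptin appendage (R879A) on 4 µm glutathione beads | reagent = FITC-labelled arrestin peptide probe, 50 nM final | schedule = compound with beads 12 min RT, then probe 1 h RT | signal = HyperCyt-sampled flow cytometry, FL1 channel, ex 488/em 535 nm | read-out = percent response from loss of bead-bound FITC fluorescence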
PLC-beta3 inh – blocks human PLC-beta3 enzyme activity. inhibition, % at 12.2 µM. actives 0.18% (n = 370,000). Q01970. Purified PLC-beta3, fluorogenic substrate, fluorescence
NTR1 ag – agonists of human neurotensin receptor NTR1; actives 0.17% (n = 330,000); NTR1-U2OS beta-arrestin-GFP spot imaging, agonist mode; activation, % at 20 µM; P30989;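 active means activation at or above 40% of the spot to cytoplasm intensity ratio, with at least 20 cells analyzed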
PLCgamma1 ctr – PLC-gamma1 inhibition, counter-screen for PLC-beta3 hits. shares compounds with PLC-gamma1 inh. AID 743258. actives 3.1% (n = 3,300). inhibition, % at 12.3 µM. purified PLC-gamma1, fluorogenic substrate, fluorescence; in the data active means inhibition above about 9.5%
PLCb3 confirm – confirmation of human PLC-beta3 inhibitors; shares compounds with PLC-gamma1 inh; purified PLC-beta3, fluorogenic substrate fluorescence; inhibition, % at 12.3 µM; actives 1% (n = 3,300); AID 743261
Large screens that a line does not name were inactive (follow-up assays come after a bar, where shown). Unless noted, no stated cut-off is given here; in the data, active means inhibition above about 11%; inactive means the rest.

Cc1ccc(S(=O)(=O)c2c(C)cc(C)nc2Cl)c(C)c1	PLC-gamma1 inh 11 | PLCgamma1 ctr inactive | PLCb3 confirm inactive
Nc1nc(SCC(=O)NCc2ccccc2)[nH]c(=O)c1NC(=O)c1ccccc1F	none
Cc1ccc(C(NC(=O)c2cccc(S(=O)(=O)N3CCN(C)CC3)c2)c2ccccc2)cc1 (stereo not drawn)	PLC-gamma1 inh 10 | PLCgamma1 ctr inactive | PLCb3 confirm inactive
CN(CCO)c1ccc2c(c1)Oc1ccccc1CN(Cc1cn(Cc3ccc(C(F)(F)F)cc3)nn1)S2(=O)=O	none (no result: Arr AP2 block, NTR1 ag)
COC(=O)c1c(C)[nH]c(C(C)=O)c1C	PLC-gamma1 inh 11 | PLCgamma1 ctr inactive | PLCb3 confirm inactive
CC1(c2nnnn2Cc2ccccc2)CCSCC(=O)N1Cc1cccs1 (stereo not drawn)	none (no result: Arr AP2 block, NTR1 ag)
COc1cc(Cl)ccc1NC(=S)N(CCN1CCOCC1)C1CCN(C(C)=O)CC1	PLC-gamma1 inh 11 | PLCgamma1 ctr inactive | PLCb3 confirm inactive
COc1cccc(-c2noc(-c3cccnc3)n2)c1	none
c1csc(CNCCN2CCOCC2)c1	PLC-gamma1 inh 12.2 | PLCgamma1 ctr inactive | PLCb3 confirm inactive
CN[C@H]1C[C@@H](c2ccccc2Br)N(C(C)=O)C[C@H]1CO	none (no result: Arr AP2 block, NTR1 ag)
C[C@@H]1OC(c2ccccc2)N(C)[C@H]2C[C@H]3c4[nH]c5cccc(-c6ccccc6)c5c4CCN3C[C@@H]12 (stereo partly drawn)	none (no result: Arr AP2 block, NTR1 ag)
O=C(COc1ccccc1)NS(=O)(=O)c1ccccc1	PLC-gamma1 inh 10.0 | PLCgamma1 ctr inactive | PLCb3 confirm inactive
CN1CCN(c2ccc(CNC[C@H]3O[C@@H](n4cnc5c(=O)[nH]c(N)nc54)[C@H](O)[C@@H]3O)c(F)c2)CC1	PLC-gamma1 inh 9.8 (no result: Arr AP2 block, NTR1 ag) | PLCgamma1 ctr inactive | PLCb3 confirm inactive
O=C(Nc1cc(C(F)(F)F)ccc1Cl)c1ccncc1	none
CC(=O)CC[C@@H]1CC[C@]2(CCCN(C(=O)c3ccco3)C2)O1	none (no result: Arr AP2 block, NTR1 ag)
O=C(CSCc1ccc(F)cc1)Nc1ccc(F)cc1	none
Cc1ccc(F)cc1NC(=S)NCCc1ccccc1	PLC-gamma1 inh 11 | PLCgamma1 ctr inactive | PLCb3 confirm inactive
CCNc1ccc(S(=O)(=O)NCCN(C)C)cc1[N+](=O)[O-]	none
COc1ccc(CCN(C(=O)C(F)(F)F)C(C(=O)NC2CCCCC2)c2ccc(C)s2)cc1 (stereo not drawn)	PLC-gamma1 inh 11 | PLCgamma1 ctr inactive | PLCb3 confirm inactive
Nc1cc(=O)[nH]c(SCc2ccc(Cl)cc2)n1	none
Cc1ccc(C(=O)COC(=O)c2c(C)cc(=O)oc2C)cc1[N+](=O)[O-]	PLC-beta3 inh 11.9 | PLCgamma1 ctr inactive | PLCb3 confirm inactive
O=c1[nH]c2ccc(NC(=S)Nc3ccc(Cl)cc3Cl)cc2[nH]1	none
O=C(COC(=O)/C=C/c1cccc(F)c1)NNC(=O)c1ccccc1	PLC-gamma1 inh 11 | PLCgamma1 ctr inactive | PLCb3 confirm inactive
CN1CC=C(c2ccccc2)N(c2ccccc2)C1=O	PLC-beta3 inh 12 (no result: Arr AP2 block, NTR1 ag) | PLCgamma1 ctr inactive | PLCb3 confirm inactive
CN(CCO)c1ccc2c(c1)Oc1ccccc1CN(Cc1cn(Cc3ccccc3C(F)(F)F)nn1)S2(=O)=O	none (no result: Arr AP2 block, NTR1 ag)
OCCN(Cc1ccccc1)CC(O)COc1ccc(-c2ccccc2)cc1 (stereo not drawn)	PLC-gamma1 inh 13 | PLCgamma1 ctr inactive | PLCb3 confirm inactive
COc1cc(C(=O)NCc2ccccc2)ccc1OC(F)F	none
CCOc1ccc(Cl)cc1S(=O)(=O)N1CCN(c2ccc(F)cc2)CC1	none
Cc1cc(C(=O)N/N=C/c2cccnc2)n[nH]1	PLC-gamma1 inh 10 | PLCgamma1 ctr inactive | PLCb3 confirm inactive
O=C(Oc1cccc(N2C(=O)CCC2=O)c1)C1CC(=O)N(c2ccc(Br)cc2)C1 (stereo not drawn)	PLC-beta3 inh 11 | PLCgamma1 ctr inactive | PLCb3 confirm inactive
O=C(C[C@H]1CC[C@H]2[C@@H](COC[C@@H](O)CN2C(=O)c2cnccn2)O1)NCc1ccc(Oc2ccccc2)cc1	PLC-beta3 inh 11 (no result: Arr AP2 block, NTR1 ag) | PLCgamma1 ctr inactive | PLCb3 confirm inactive
O=C(NNC(=O)c1cccc2ccccc12)c1ccc(F)cc1	PLC-beta3 inh 16.9 (no result: NTR1 ag) | PLCgamma1 ctr inactive | PLCb3 confirm inactive
Cc1ccc(S(=O)(=O)N2CCCC2C(=O)N2CCN(c3ccccc3)CC2)cc1 (stereo not drawn)	none (no result: Arr AP2 block, NTR1 ag)
CCCCNC(=O)COC(=O)c1ccc(C)c(NC(=O)c2ccco2)c1	none
CCOC(=O)[C@@]12CCC3=C1N(CCC3)C(=O)[C@H](CC(=O)NCc1cccc(C(F)(F)F)c1)C2	none (no result: Arr AP2 block, NTR1 ag)
CC(=O)Nc1cccc(-c2ccnc3c2CC(C(=O)NCC2CCOCC2)O3)c1 (stereo not drawn)	PLC-gamma1 inh 12, PLC-beta3 inh 13 (no result: Arr AP2 block, NTR1 ag) | PLCgamma1 ctr inactive | PLCb3 confirm inactive
CCOC(=O)c1cnn(Cc2ccccc2)c1N	none
Cc1ccccc1-n1ccnc1SCC(=O)O	PLC-beta3 inh 12.3 | PLCgamma1 ctr inactive | PLCb3 confirm inactive
CCOc1ccc(NC(=O)C2CCN(c3nnnn3-c3ccccc3)CC2)cc1	PLC-gamma1 inh 10 | PLCgamma1 ctr inactive | PLCb3 confirm inactive
O=C(NCc1ccccc1)OCCN1C(=O)CCC12CCC(c1ccccc1)CC2 (stereo not drawn)	none (no result: Arr AP2 block, NTR1 ag)
CCN(CC)S(=O)(=O)c1ccc(N2CCOCC2)c(NS(=O)(=O)c2cc(C(C)(C)C)ccc2C)c1	PLC-gamma1 inh 12 | PLCgamma1 ctr inactive | PLCb3 confirm inactive
C[C@H]1COc2c3ccccc3nn21	none (no result: Arr AP2 block, NTR1 ag)
Cc1cccc(OCCCC(=O)Nc2ccc(N(C)C)cc2)c1	none
CCOC(=O)C1=C(COC(=O)c2ccccc2OC(F)F)NC(=O)NC1C (stereo not drawn)	none
O=C(COc1ccccc1)N=C1SC2CS(=O)(=O)CC2N1c1ccc(F)cc1F (stereo not drawn)	PLC-gamma1 inh 10 | PLCgamma1 ctr inactive | PLCb3 confirm inactive
Cc1cc2oc(C(=O)Nc3nonc3C)c(C)c2cc1C	PLC-gamma1 inh 9.6 | PLCgamma1 ctr inactive | PLCb3 confirm inactive
CN(C(=O)c1ccccc1)C1c2c(ccc3ccccc23)OCC1CO (stereo not drawn)	PLC-gamma1 inh 10 | PLCgamma1 ctr inactive | PLCb3 confirm 11
CCOC(=O)C1CCN(C(=O)CCn2c(=O)oc3ccccc32)CC1	PLC-gamma1 inh 9.6 (no result: Arr AP2 block, NTR1 ag) | PLCgamma1 ctr inactive | PLCb3 confirm inactive
O=C(CNC(=O)c1cccc(F)c1)OCC(=O)N1CCCc2ccccc21	PLC-gamma1 inh 12 | PLCgamma1 ctr inactive | PLCb3 confirm inactive
CN1C2=N[C@H](c3ccccc3Br)CC(=O)N2/C(=C\c2ccccc2)[C@@H]1c1ccccc1	none (no result: Arr AP2 block, NTR1 ag)
Cc1nc([N+](=O)[O-])cn1CCCCN1C(=O)c2ccccc2C1=O	PLC-gamma1 inh 10.5 | PLCgamma1 ctr inactive | PLCb3 confirm inactive

Bioassay records from PubChem.
